Values joined by “and” are separate entries in the source; they are usually repeats but may differ in a detail not shown here. Identical values can stand only once.
Tests used:
Type in all cases: toxicity, cell-based
[1] = tested on: Fibroblast; assay: Multiplex assay against human fibroblast; details: number of replicates 2
Summary of the method: (§1)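 Live cells carried four stains from seeding: Hoechst33342, BioTracker Green Microtubule Cytoskeleton Dye, MitoTracker Red and Annexin V Alexa Fluor 680. They were imaged on a CQ1 microscope at 37°C and 5% CO2 after compound addition. Using CellPathfinder machine-learning gating, cells were split into Hoechst high-intensity objects or normal cells, normal cells into healthy, pyknosed or fragmented nuclei, and pyknosed cells into mitotic or apoptotic; tubulin, mitochondrial-mass and membrane-permeability phenotypes are per cents of healthy-nucleus cells.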

[2] = tested on: HEK-293T; assay: Multiplex assay against HEK293T; details: human, number of replicates 2; summary of the method: as §1
[3] = tested on: U2OS; assay: Multiplex assay against U2OS; details: human, number of replicates 2; summary of the method: as §1
[4] = 12 h, 1 µM, compound concentration 1 uM
[5] = 12 h, 10 µM, compound concentration 10 uM
[6] = 24 h, 1 µM, compound concentration 1 uM
[7] = 24 h, 10 µM, compound concentration 10 uM
[8] = 48 h, 1 µM, compound concentration 1 uM
[9] = 48 h, 10 µM, compound concentration 10 uM

## CS(=O)(=O)c1ccc(C(=O)Nc2ccc(F)c(COc3ccc(Br)cc3CN3CC[C@H](O)C3)c2)c(Cl)c1.O=CO
[1]; [4]
  Population Apoptotic (%): 42% and 43%
  Population Fragmented Nuclei (%): 7% and 9%
  Population Healthy Nuclei (%): 63% and 67%
  Population Hoechst High Intensity Objects (%): 0%
  Population Normal (%): 100%
  Total Cell Count: 217 and 239
[1]; [5]
  Population Apoptotic (%): 42% and 43%
  Population Fragmented Nuclei (%): 21%
  Population Healthy Nuclei (%): 50% and 52%
  Population Hoechst High Intensity Objects (%): 0%
  Population Normal (%): 100% and 99%
  Total Cell Count: 194 and 258
[1]; [6]
  Population Apoptotic (%): 42% and 57%
  Population Fragmented Nuclei (%): 10% and 14%
  Population Healthy Nuclei (%): 64% and 69%
  Population Hoechst High Intensity Objects (%): 0%
  Population Normal (%): 100% and 99%
  Total Cell Count: 220 and 253
[1]; [7]
  Population Apoptotic (%): 72% and 81%
  Population Fragmented Nuclei (%): 15%
  Population Healthy Nuclei (%): 62% and 52%
  Population Hoechst High Intensity Objects (%): 0%
  Population Normal (%): 100% and 99%
  Total Cell Count: 197 and 255
[1]; [8]
  Population Apoptotic (%): 71% and 78%
  Population Fragmented Nuclei (%): 18% and 14%
  Population Healthy Nuclei (%): 64% and 73%
  Population Hoechst High Intensity Objects (%): 0%
  Population Normal (%): 99%
  Total Cell Count: 244 and 243
[1]; [9]
  Population Apoptotic (%): 88%
  Population Fragmented Nuclei (%): 20% and 15%
  Population Healthy Nuclei (%): 58% and 63%
  Population Hoechst High Intensity Objects (%): 0%
  Population Normal (%): 100% and 98%
  Total Cell Count: 178 and 242
[2]; [4]
  Population Apoptotic (%): 55% and 45%
  Population Healthy Nuclei (%): 81% and 82%
  Population Mitotic Cells (%): 44% and 54%
  Population Normal (%): 94% and 93%
  Total Cell Count: 519 and 629
[2]; [5]
  Population Apoptotic (%): 61% and 58%
  Population Healthy Nuclei (%): 87% and 82%
  Population Normal (%): 91% and 88%
  Total Cell Count: 484 and 427
[2]; [6]
  Population Apoptotic (%): 60% and 47%
  Population Healthy Nuclei (%): 80% and 83%
  Population Mitotic Cells (%): 52%
  Population Normal (%): 92% and 93%
  Total Cell Count: 796 and 885
[2]; [7]
  Population Apoptotic (%): 69% and 68%
  Population Healthy Nuclei (%): 85% and 79%
  Population Mitotic Cells (%): 30%
  Population Normal (%): 90% and 91%
  Total Cell Count: 489 and 456
[2]; [8]
  Population Apoptotic (%): 29% and 26%
  Population Healthy Nuclei (%): 83% and 86%
  Population Mitotic Cells (%): 70% and 73%
  Population Normal (%): 89% and 92%
  Total Cell Count: 1639 and 1757
[2]; [9]
  Population Apoptotic (%): 74% and 55%
  Population Healthy Nuclei (%): 82% and 85%
  Population Mitotic Cells (%): 25% and 44%
  Population Normal (%): 86% and 90%
  Total Cell Count: 548 and 631
[3]; [4]
  Population Apoptotic (%): 60%
  Population Healthy Nuclei (%): 60% and 82%
  Population Normal (%): 100%
  Population Pyknosed Nuclei (%): 10%
[3]; [5]
  Population Apoptotic (%): 91% and 68%
  Population Healthy Nuclei (%): 41% and 73%
  Population Normal (%): 100% and 98%
  Population Pyknosed Nuclei (%): 22%
[3]; [6]
  Population Apoptotic (%): 77% and 65%
  Population Healthy Nuclei (%): 62% and 84%
  Population Normal (%): 100%
  Population Pyknosed Nuclei (%): 13%
[3]; [7]
  Population Apoptotic (%): 71% and 92%
  Population Healthy Nuclei (%): 61% and 47%
  Population Normal (%): 98% and 100%
[3]; [8]
  Population Apoptotic (%): 100% and 93%
  Population Healthy Nuclei (%): 67% and 88%
  Population Normal (%): 100%
  Population Pyknosed Nuclei (%): 9%
[3]; [9]
  Population Apoptotic (%): 94% and 89%
  Population Healthy Nuclei (%): 23% and 51%
  Population Normal (%): 97% and 100%
  Population Pyknosed Nuclei (%): 41% and 39%
